Screens (PubChem)
Cav3 T inh: blocks human Cav3.2 T-type calcium channel; actives 4% (n = 100,000); Cav3.2-expressing cells, Fluo-4 calcium fluorescence FDSS; stronger effect = lower value; B-score at 10 µM; O95180;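 active means single-dose well whose peak fluorescence ratio is a statistical outlier from its plate by either plate-standardised score or position-corrected B-score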
CYP2C9 act: activators of human CYP2C9; activation factor at 5 µM; actives 1.4% (n = 96,000); P11712; recombinant CYP2C9, luciferin-H conversion, luminescence; stronger effect = higher value; factor 1 = untreated enzyme, 0 = blocked;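 active means activation factor of 2 or more for CYP2C9 at a 5 µM dose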
CYP2C9 inh: blocks human cytochrome P450 2C9; actives 20% (n = 96,000); inhibition, % at 5 µM; CYP2C9 Supersomes, luciferin-H conversion, luminescence; P11712;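 active means blocking of liver enzyme CYP2C9 beyond about 50% at 5 µM, limit read from the data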
HIV Rev-RRE inh: inhibitors of HIV-1 Rev-RRE RNA interaction | P05866 | Rev peptide-RRE RNA binding, FRET | inhibition, % at 8 µM | actives 0.79% (n = 97,000) | AID 704;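 active means inhibition above the screen-wide mean plus 3 SD, cut at about 35% in these data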
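assay system = Cy5-tagged RRE RNA duplex with fluorescein-tagged Rev peptide | incubation = 5 + 15 min at 25 °C | also added = labelled Rev peptide | measure = % inhibition of FRET ratio versus controls | benchmarks = DMSO wells as 0% and neomycin B wells as 100% inhibition | measured by = FRET fluorescence readout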
CYP2C19 activ: increases human CYP2C19 enzyme activity; activation factor at 5 µM; recombinant CYP2C19, luciferin-H EGE luminescence; stronger effect = higher value; 0 = fully inhibited enzyme, 1 = untreated enzyme; P33261; AID 1025; 96,000 tested, under 10 active;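 active means activation factor of at least 2 at 5 µM in the primary screen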
CYP2C19 inhib: inhibitors of human CYP2C19; P33261; CYP2C19 Supersomes, luciferin-H EGE luminescence, 30 min; inhibition, % at 5 µM; actives 21% (n = 96,000);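 active means CYP2C19 inhibition above a set limit at 5 µM in the primary screen, cut at about 50% in these data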
Numbers stand for hits; – = inactive; · = not tested or not shown. Most compounds without a hit are left out; they make up all but 27% or so of the library.

SMILES	Cav3 T inh	CYP2C9 act	CYP2C9 inh	HIV Rev-RRE inh	CYP2C19 activ	CYP2C19 inhib
O=C(CSc1n[nH]c(-c2ccco2)n1)Nc1sc2c(c1C(=O)Nc1ccccc1)CCCC2	·	–	84	–	–	–
Cc1ccc(-c2nnc(-c3cccc(NC(=O)c4cccs4)c3)o2)cc1	–	–	78	–	–	55
CCCSC1=C(C#N)C(c2cccnc2)C(C(=O)OCC)=C(c2ccccc2)N1 (configuration not stated)	–	–	62	–	–	–
CCOC(=O)c1oc2ccc(S(=O)(=O)n3nc(-c4ccc(Cl)cc4)cc3N)cc2c1C	–	–	99	–	–	–
CCCSc1nc(C)cc(C)c1C(N)=O	–	–	–	–	–	–
CC(C)CCn1c(CN2CCN(Cc3ccccc3)CC2)nc2c1c(=O)[nH]c(=O)n2C	–	–	–	–	–	–
O=c1oc2ccccc2c2c1nc(C(F)(F)F)n2-c1ccccc1	–	–	–	–	–	–
CSc1nsc(SCC(=O)N2CCCc3ccccc32)n1	–	–	80	–	–	99
CCOc1ccc(N(CC(=O)NCC(C)C)S(C)(=O)=O)cc1	–	–	–	·	–	60.0
CCOc1ccc(N2C(=O)NC(Cc3c[nH]c4ccccc34)C2=O)cc1 (configuration not stated)	–	–	–	–	–	–
CC1(C)NC(=O)NC2(C)NC(=O)NC(C)(C)C12 (configuration not stated)	–	–	–	–	–	–
Cc1nc([N+](=O)[O-])c(Br)n1CC(=O)c1ccc(Cl)cc1	–	–	66	–	–	–
Cc1onc(-c2ccccc2)c1C(=O)NC(C)C1CCCO1 (configuration not stated)	–	–	–	–	–	–
CCOc1ccc(C(=O)OCc2nnc(-c3cccs3)o2)cc1OC	–	–	80	–	–	68
COc1ccc(Br)cc1S(=O)(=O)N1CC(C)OC(C)C1 (configuration not stated)	–	·	·	–	·	·
CCc1ccc(NC(=O)CCS(=O)(=O)c2cccc3nsnc23)cc1	–	–	85	–	–	87
CC(=O)C(Cc1cnc(Cl)s1)(Cc1cnc(Cl)s1)C(C)=O	–	–	–	–	–	69
CCOc1ccccc1-c1cc(C(=O)N/N=C/c2ccc3c(c2)OCO3)c2ccccc2n1	–	–	91	–	–	50
CCOC(=O)c1sc(N)c(C(=O)OCC)c1COC(=O)C1CC(=O)N(Cc2ccco2)C1 (configuration not stated)	–	–	98	–	–	91
O=C1C(Cl)=C(NCC2CCCO2)C(=O)N1CCc1ccccc1 (configuration not stated)	–	–	66.2	–	–	82.3
Cc1ccc(C(=O)CSc2nnc(-c3ccco3)n2Cc2ccccc2)cc1	–	–	61.6	–	–	58.0
O=C(Oc1ccccc1Cl)c1ccc(-n2cncn2)nc1	–	–	78	–	–	93
CCC(C)NC(=O)CSc1nc2ccsc2c(=O)n1-c1ccc(OC)cc1 (configuration not stated)	–	–	–	–	–	–
CCc1nc2ccccc2c(NC(=O)CN2CCC(C)CC2)c1C	–	–	–	–	–	–
O=C(NC1CCCCC1)N1CCN(c2ccccc2)CC1	–	·	·	–	·	·
SMILES	Cav3 T inh	CYP2C9 act	CYP2C9 inh	HIV Rev-RRE inh	CYP2C19 activ	CYP2C19 inhib
O=C(Nc1nc2ccccc2s1)C1CCCN1S(=O)(=O)c1ccc(Cl)cc1 (configuration not stated)	-5.3	–	97	–	–	96
CNc1oc(-c2cccs2)nc1C#N	·	–	–	–	–	–
O=S(=O)(c1ccccc1)N1CCCC1c1nc2ccccc2s1 (configuration not stated)	–	–	–	–	–	–
COc1ccc(CN(Cc2nc3ccccc3c(=O)[nH]2)C(=O)NC2CCCCC2)cc1	–	–	–	–	–	–
COc1ccc([N+](=O)[O-])cc1NC(=O)CSc1ccccc1	–	–	–	–	–	93
CN(C)c1ccc(CN2CCCCCC2)cc1	–	–	67	·	–	55
CC1Cc2ccccc2N1c1ncnc2c1nnn2Cc1ccccc1 (configuration not stated)	–	–	65	–	–	–
N#CC1=C(N)C(C#N)(C#N)C(c2cccnc2)C2CCCC=C12 (configuration not stated)	–	–	–	–	–	–
Cc1ccc(NC(=O)COn2nnc3ccc(S(=O)(=O)N(C)C)cc32)cc1F	–	–	98	–	–	89
Cc1cc(C)c2cc(C#N)c(SCC(=O)NCc3ccco3)nc2c1	–	–	71	–	–	–
O=C(c1cnc2n(c1=O)CCS2)N1CCN(c2ccccc2Cl)CC1	–	·	·	·	·	·
CCSc1nnc(NC(=O)CSc2nc3c(c(=O)n2CCOC)SC(C)C3)s1 (configuration not stated)	–	·	·	·	·	·
COCCn1c(N)c(C(=O)NCC2CCCO2)c2nc3ccccc3nc21 (configuration not stated)	–	–	–	–	–	–
COc1ccc(-c2cc(-c3ccccc3)nc3ncnn23)cc1	–	·	·	·	·	·
N#CC1=C(N)OC2=C(CN(Cc3ccccc3)C/C2=C\c2cccnc2)C1c1cccnc1 (configuration not stated)	–	–	–	–	–	–
CS(=O)(=O)N1CCN(C2CCN(Cc3ccccc3)CC2)CC1	–	–	–	–	–	–
CC(NC(=O)C1CCN(c2nnc(-n3cccc3)s2)CC1)C12CC3CC(CC(C3)C1)C2 (configuration not stated)	–	–	–	–	–	–
CCCCNC(=O)OCC(CC)NC(=O)OC(C)C (configuration not stated)	–	–	–	–	–	53
CC(C)OC(=O)c1c2nc3ccccc3nc2n2c1[nH]c(=O)c1ccccc12	·	–	–	69	–	–
Cc1sc(NC(=O)CSC2=NCCS2)nc1-c1ccccc1	-4.4	–	–	–	–	–
O=C(Nc1ccccc1N1CCCC1)c1cc2ccccc2o1	·	–	–	–	–	–
COc1ccc(NC(=O)C23CCC(C)(C(=O)C2)C3(C)C)cc1 (configuration not stated)	–	–	–	–	–	–
COC(=O)Cc1c(C)nc2nc(NCc3cccc([N+](=O)[O-])c3)[nH]n2c1=O	–	–	–	–	–	–
CCCCCN(C(=O)NC(=O)Nc1nncs1)S(C)(=O)=O	–	–	61	–	–	–
Cc1ccc2c(c1)CCCN2C(=O)c1cc2ccccc2oc1=O	–	2.8	–	–	–	–
Cc1ccc(NC(=O)CN2C(=O)COc3ccc(C)cc32)nc1	–	–	–	·	–	–
CSc1sc(C(=O)NN)c2c1C(O)CCC2 (configuration not stated)	–	·	·	·	·	·
